How the values were obtained:
A498 [1] = experiment: Antiproliferative activity against human A498 cells assessed as reduction in cell viability at 30 uM incubated for 72 hrs by MTT assay relative to control; type: functional; details: A498, 72 h
Method in brief: (§1)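 MTT read-out. Cells seeded at 1,000-2,200/well, grown 12 hr at 37 °C, then compound added for 72 hr. MTT for 4 hr, formazan dissolved in DMSO, absorbance at 490 nm. Untreated-cell OD taken as 100% proliferation; inhibition reported at 30 μM.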

OS-RC-2 [2] = experiment: Antiproliferative activity against human OS-RC2 cells assessed as reduction in cell viability at 30 uM incubated for 72 hrs by MTT assay relative to control; type: functional; details: OS-RC-2, 72 h; method in brief: as §1
[3] = target: Speckle-type POZ protein (Homo sapiens) (UniProt O43791); experiment: Binding affinity to recombinant N-terminal GST/His-tagged MATH binding domain SPOP (unknown origin) expressed in Escherichia coli BL21 (DE3) assessed as change in melting temperature at 10 fold compound incubated for 15 mins by nano differential scanning fluorimetry (reference value: -1.7 degreeC)
Speckle-type POZ protein (Homo sapiens), sequence (O43791 whole entry, the tested form may be a part): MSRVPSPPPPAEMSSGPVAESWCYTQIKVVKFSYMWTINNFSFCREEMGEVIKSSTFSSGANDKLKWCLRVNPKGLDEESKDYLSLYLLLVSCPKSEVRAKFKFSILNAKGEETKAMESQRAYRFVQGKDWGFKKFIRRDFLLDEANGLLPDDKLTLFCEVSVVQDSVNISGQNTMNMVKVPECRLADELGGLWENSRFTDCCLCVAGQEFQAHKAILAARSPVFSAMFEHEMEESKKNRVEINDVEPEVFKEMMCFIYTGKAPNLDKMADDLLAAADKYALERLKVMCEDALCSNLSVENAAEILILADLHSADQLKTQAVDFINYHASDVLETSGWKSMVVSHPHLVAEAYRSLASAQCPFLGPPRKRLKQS

[4] = target: Speckle-type POZ protein (Homo sapiens) (UniProt O43791); experiment: Binding affinity to recombinant N-terminal GST/His-tagged MATH binding domain SPOP (unknown origin) expressed in Escherichia coli BL21 (DE3) assessed as change in melting temperature at 20 fold compound incubated for 15 mins by nano differential scanning fluorimetry (reference value: -3.8 degreeC)
OS-RC-2 [5] = experiment: Antiproliferative activity against human OS-RC2 cells assessed as reduction in cell viability incubated for 72 hrs by MTT assay; type: functional, cell-based; details: OS-RC-2, 72 h
Method in brief: (§2)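 MTT read-out. Cells seeded at 1,000-2,200/well, grown 12 hr at 37 °C before compound, then exposed 72 hr. MTT for 4 hr, formazan dissolved in DMSO, A490 read. Untreated cells = 100% proliferation. IC50 quantitated; mean ± SD, n = 3.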

A498 [6] = experiment: Antiproliferative activity against human A498 cells assessed as reduction in cell viability incubated for 72 hrs by MTT assay; type: functional, cell-based; details: A498, 72 h; method in brief: as §2
[7] = target: Speckle-type POZ protein (Homo sapiens) (UniProt O43791); experiment: Binding affinity to recombinant N-terminal GST/His-tagged SPOP (unknown origin) MATH binding domain expressed in Escherichia coli BL21 (DE3) assessed as change in melting temperature at 5 fold compound by SYPRO Orange dye based differential scanning fluorimetry (reference value: -1.7 degreeC)

ΔTm [3] [°C] | ΔTm [4] [°C] | ΔTm [7] [°C] | Structure (SMILES) | inhibition at 30 µM (A498 [1]) [%] | inhibition at 30 µM (OS-RC-2 [2]) [%] | IC50 (OS-RC-2 [5]) [µM] | IC50 (A498 [6]) [µM]
 |  |  | C#CCn1c(=N)c(C(=O)NCCCN2CCOCC2)cc2c(=O)n3cccc(C)c3nc21 | 37 | 37 |  | 
1.7 | 1.9 |  | CCOC(=O)c1cc2c(=O)n3cccc(C)c3nc2n(-c2ccc(F)cc2)c1=N | 33 | 16 |  | 
 |  |  | Cc1cccn2c(=O)c3cc(C(=O)NCCCN4CCOCC4)c(=N)n(CCCc4ccccc4)c3nc12 | 90 | 91 | 5.1 | 2.6
1.8 | 2.1 | 2 | Cc1ccc(CCn2c(=N)c(C(=O)NCCCN3CCOCC3)cc3c(=O)n4cccc(C)c4nc32)cc1 | 91 | 94 | 5.7 | 2.1
2.3 | 3.7 |  | Cc1cccn2c(=O)c3cc(C(=O)O)c(=N)n(CCc4ccccc4)c3nc12 | 13 | 28 |  | 
 |  |  | O=C(O)c1cc2cccnc2n(CCc2ccccc2)c1=O | 33 | 24 |  | 
 |  |  | CCOC(=O)c1cc2c(=O)n3cccc(C)c3nc2n(C(C)C)c1=N | 27 | 23 |  | 
4.9 | 5.3 |  | CCOC(=O)c1cc2c(=O)n3cccc(C)c3nc2n(CCc2cccs2)c1=N | 38 | 49 |  | 
2.4 | 3.5 |  | Cc1cccn2c(=O)c3cc(C(=O)NCCCN4CCOCC4)c(=N)n(CCc4ccc(Cl)cc4)c3nc12 | 90 | 97 | 4 | 2.3
 |  |  | Cc1cccn2c(=O)c3cc(C(=O)NCC4CCCO4)c(=N)n(CCc4cccs4)c3nc12 (stereo not given) | 86 | 83 |  | 
 |  |  | CCN(CC)CCNC(=O)c1cc2cccnc2n(CCc2ccccc2)c1=O | 13 | 30 |  | 
 |  |  | Cc1cccn2c(=O)c3cc(C(=O)NCCCN4CCOCC4)c(=N)n(C)c3nc12 | 59 | 62 |  | 
 |  |  | CCOC(=O)c1cc2c(=O)n3cccc(C)c3nc2n(Cc2ccccc2)c1=N | 24 | 26 |  | 
 |  |  | O=C(O)c1cc2cnccc2n(CCc2ccccc2)c1=O | 21 | 15 |  | 
 |  |  | Cc1cccn2c(=O)c3cc(C(=O)NCCCN4CCOCC4)c(=N)n(CCc4c[nH]c5ccccc45)c3nc12 | 55 | 51 |  | 
 |  |  | CCN(CC)CCNC(=O)c1cc2cnccc2n(CCc2ccccc2)c1=O | 38 | 11 |  | 
 |  |  | Cc1cccn2c(=O)c3cc(C(=O)NCCCN4CCOCC4)c(=N)n(CCCN4CCOCC4)c3nc12 | 27 | 35 |  | 
 |  |  | Cc1ccn2c(=O)c3cc(C(=O)NCCCN4CCOCC4)c(=N)n(CCc4cccs4)c3nc2c1 | 75 | 77 |  | 
 |  |  | Cc1cccn2c(=O)c3cc(C(=O)NCCCN4CCOCC4)c(=N)n(Cc4ccccc4)c3nc12 | 58 | 46 |  | 

ΔTm [3] [°C] | ΔTm [4] [°C] | ΔTm [7] [°C] | Structure (SMILES) | inhibition at 30 µM (A498 [1]) [%] | inhibition at 30 µM (OS-RC-2 [2]) [%] | IC50 (OS-RC-2 [5]) [µM] | IC50 (A498 [6]) [µM]
3.1 | 3.3 |  | Cc1cccn2c(=O)c3cc(C(=O)NCCN4CCOCC4)c(=N)n(CCc4cccs4)c3nc12 | 86 | 82 |  | 
 |  |  | CCCn1c(=N)c(C(=O)NCCCN2CCOCC2)cc2c(=O)n3cccc(C)c3nc21 | 57 | 66 | 5.2 | 6.4
2.8 | 2.6 |  | Cc1cccn2c(=O)c3cc(C(=O)NCCCc4ccccc4)c(=N)n(CCc4cccs4)c3nc12 | 62 | 58 |  | 
 |  |  | CCOC(=O)c1cc2c(=O)n3cccc(C)c3nc2n(-c2ccccc2)c1=N | 51 | 10 |  | 
2.5 | 2.9 | 2 | Cc1cccn2c(=O)c3cc(C(=O)NCCCN4CCOCC4)c(=N)n(CCc4ccc(F)cc4)c3nc12 | 90 | 88 | 6.6 | 3.1
 |  |  | O=C(NCCc1ccc(F)cc1)c1cc2cnccc2n(CCc2ccccc2)c1=O | 25 | 16 |  | 
 |  |  | Cc1cccn2c(=O)c3cc(C(=O)O)c(=N)n(-c4ccc(F)cc4)c3nc12 | 18 | 33 |  | 
 |  |  | Cc1cccn2c(=O)c3cc(C(=O)O)c(=N)n(Cc4ccco4)c3nc12 | 24 | 16 |  | 
 |  |  | Cc1cccn2c(=O)c3cc(C(=O)NCCCN4CCOCC4)c(=N)n(C4CCCCC4)c3nc12 | 37 | 22 |  | 
 |  |  | CCOC(=O)c1cc2cnccc2n(CCc2ccccc2)c1=O | 14 | 15 |  | 
 |  |  | CCOC(=O)c1cc2cccnc2n(CCc2ccccc2)c1=O | 15 | 19 |  | 
 |  |  | Cc1cccn2c(=O)c3cc(C(=O)O)c(=N)n(C(C)C)c3nc12 | 18 | 22 |  | 
 |  |  | Cc1cccn2c(=O)c3cc(C(=O)NCCCN4CCOCC4)c(=N)n(-c4ccccc4)c3nc12 | 12 | 23 |  | 
 |  |  | Cc1cccn2c(=O)c3cc(C(=O)O)c(=N)n(CCc4ccc(Cl)cc4)c3nc12 | 57 | 30 |  | 
 |  |  | Cc1cccn2c(=O)c3cc(C(=O)NCCc4ccc(F)cc4)c(=N)n(CCc4cccs4)c3nc12 | 12 | 21 |  | 
 |  |  | Cc1cccn2c(=O)c3cc(C(=O)O)c(=N)n(CCc4cccs4)c3nc12 | 25 | 37 |  | 
 |  |  | CCOC(=O)c1cc2c(=O)n3cccc(C)c3nc2n(Cc2ccco2)c1=N | 59 | 56 |  | 
 |  |  | Cc1cccn2c(=O)c3cc(C(=O)NCCCN4CCOCC4)c(=N)n(-c4ccc(Cl)cc4)c3nc12 | 17 | 38 |  | 
 |  |  | Cc1cccn2c(=O)c3cc(C(=O)NCCCN4CCOCC4)c(=N)n(CCN4CCOCC4)c3nc12 | 35 | 40 |  | 

ΔTm [3] [°C] | ΔTm [4] [°C] | ΔTm [7] [°C] | Structure (SMILES) | inhibition at 30 µM (A498 [1]) [%] | inhibition at 30 µM (OS-RC-2 [2]) [%] | IC50 (OS-RC-2 [5]) [µM] | IC50 (A498 [6]) [µM]
 |  |  | CCN(CC)CCn1c(=N)c(C(=O)NCCCN2CCOCC2)cc2c(=O)n3cccc(C)c3nc21 | 86 | 89 | 3.9 | 3.5
 |  |  | Cc1cccn2c(=O)c3cc(C(=O)NCc4ccccc4)c(=N)n(CCc4cccs4)c3nc12 | 60 | 50 |  | 
 |  |  | Cc1ccc(CCn2c(=N)c(C(=O)O)cc3c(=O)n4cccc(C)c4nc32)cc1 | 51 | 31 |  | 
 |  |  | Cc1cccn2c(=O)c3cc(C(=O)NCCCN4CCOCC4)c(=N)n(C(C)C)c3nc12 | 11 | 15 |  | 
0.8 | 1.5 |  | CCOC(=O)c1cc2c(=O)n3cccc(C)c3nc2n(CCc2ccc(C)cc2)c1=N | 51 | 49 |  | 
 |  |  | Cc1cccn2c(=O)c3cc(C(=O)NCCCN4CCOCC4)c(=N)n(CCOc4ccccc4)c3nc12 | 50 | 36 |  | 
 |  |  | Cc1cccn2c(=O)c3cc(C(=O)NCCO)c(=N)n(CCc4cccs4)c3nc12 | 83 | 81 |  | 
 |  |  | Cc1cccn2c(=O)c3cc(C(=O)O)c(=N)n(Cc4ccccc4)c3nc12 | 20 | 32 |  | 
 |  |  | Cc1cccn2c(=O)c3cc(C(=O)NCCCN4CCOCC4)c(=N)n(CCc4ccccc4F)c3nc12 | 61 | 74 |  | 
 |  |  | CCCn1c(=N)c(C(=O)O)cc2c(=O)n3cccc(C)c3nc21 | 21 | 29 |  | 
3.5 | 3.7 |  | Cc1cccn2c(=O)c3cc(C(=O)NCCc4ccccc4)c(=N)n(CCc4cccs4)c3nc12 | 85 | 52 | 24.2 | 5
 |  |  | Cc1cccn2c(=O)c3cc(C(=O)O)c(=N)n(-c4ccccc4)c3nc12 | 24 | 16 |  | 
 |  |  | CCOC(=O)c1cc2c(=O)n3cccc(C)c3nc2n(CCc2ccccc2)c1=N | 24 | 20 |  | 
 |  |  | O=C(NCCc1ccc(F)cc1)c1cc2cccnc2n(CCc2ccccc2)c1=O | 8 | 14 |  | 
0.8 | 1.6 |  | CCOC(=O)c1cc2c(=O)n3cccc(C)c3nc2n(CCc2ccc(Cl)cc2)c1=N | 42 | 48 |  | 
 |  |  | CCCn1c(=N)c(C(=O)OCC)cc2c(=O)n3cccc(C)c3nc21 | 38 | 35 |  | 
 |  |  | Cc1cccn2c(=O)c3cc(C(=O)NCCCN4CCOCC4)c(=N)n(Cc4ccncc4)c3nc12 | 48 | 35 |  | 
 |  |  | N=c1c(C(=O)NCCCN2CCOCC2)cc2c(=O)n3ccccc3nc2n1CCc1cccs1 | 62 | 56 |  | 
